Active and inactive are the calls of the source. No cut-off for these calls is given here.
Legend:
[1] = system: Mus musculus; experiment: Decrease in leukocyte infiltration in Kunming mouse implanted with mouse H22 cells at 50 to 200 mg/kg, ig once daily for 12 days measured at 24 hrs post last dose by hematoxylin and eosin staining based microscopic method; format: functional, organism-based
Summary of the method: (§1)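 H22 cells given 0.2 mL of 1 × 10^6 cells per mL subcutaneously in the right axilla. Treatment began on day 3, […]. Dosing was intragastric in saline, once daily for 12 days, n = 10 per group. Mice were killed 24 h after the last dose. Tumors were fixed in buffered neutral 10% formalin, paraffin-embedded, cut at 4 μm, HE-stained and examined by light microscopy at 400×.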

[2] = system: Mus musculus; experiment: Immunostimulatory activity in Kunming mouse implanted with mouse H22 cells assessed as increase in serum IL-2 level at 50 mg/kg, ig once daily for 12 days measured at 24 hrs post last dose by ELISA; format: functional, organism-based
Summary of the method: (§2)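 Serum came from H22 sc tumor-bearing mice dosed intragastrically once daily for 12 days, collected 24 h after the last dose from the orbital plexus (3000g, 10 min, stored at –80 °C). IL-2, IL-6, TNF-α, IFN-γ, VEGF and bFGF were measured by commercial ELISA kits following the manufacturer's protocol.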

[3] = system: Mus musculus; experiment: Immunosuppressive effect in Kunming mouse implanted with mouse H22 cells assessed as liver index at 200 mg/kg, ig once daily for 12 days measured at 24 hrs post last dose (reference value: 4.17 +/- 0.68%); format: ADME, organism-based; details: in vivo, po
[4] = system: Mus musculus; experiment: Immunostimulatory activity in Kunming mouse implanted with mouse H22 cells assessed as increase in serum IFNgamma level at 200 mg/kg, ig once daily for 12 days measured at 24 hrs post last dose by ELISA; format: functional, organism-based; summary of the method: as §2
[5] = system: Mus musculus; experiment: Hepatotoxicity in Kunming mouse implanted with mouse H22 cells assessed as increase in serum ALT level at 50 to 200 mg/kg, ig once daily for 12 days measured at 24 hrs post last dose; format: toxicity, organism-based; details: in vivo, po
Summary of the method: (§3)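 Mice bore sc H22 tumors and received intragastric doses once daily for 12 days (n = 10). Blood was drawn from the orbital venous plexus 24 h after the last dose. It was allowed to clot and centrifuged at 3000g for 10 min, and the serum was stored at –80 °C. AST, ALT, CRE, BUN and UA were measured with commercial kits.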

[6] = system: Mus musculus; experiment: Decrease in serum bFGF level in Kunming mouse implanted with mouse H22 cells at 50 to 200 mg/kg, ig once daily for 12 days measured at 24 hrs post last dose by ELISA; format: functional, organism-based; summary of the method: as §2
[7] = system: H22; experiment: Antitumor activity against mouse H22 cells implanted in Kunming mouse assessed as tumor growth inhibition at 50 mg/kg, ig once daily for 12 days measured at 24 hrs post last dose relative to control; format: functional; details: H22, po, read-out: TGI
Summary of the method: (§4)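 Sc H22 implant (0.2 mL, 1 × 10^6 cells per mL, right axilla). Intragastric dosing started 3 days later, once daily for 12 days in 0.2 mL; saline control; 10 mice per group. Tumors were excised and weighed 24 h after the last dose. Inhibition rate = (1 – mean treated tumor weight/mean model tumor weight) × 100%. Caliper volume taken every 2 days as A × B2/2.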

[8] = system: H22; experiment: Antitumor activity against mouse H22 cells implanted in Kunming mouse assessed as necrotic and apoptotic region at 50 to 200 mg/kg, ig once daily for 12 days measured at 24 hrs post last dose by hematoxylin and eosin staining based microscopic method; format: functional, organism-based; summary of the method: as §1
[9] = system: Mus musculus; experiment: Toxicity in Kunming mouse implanted with mouse H22 cells assessed as increase in body weight at 200 mg/kg, ig once daily for 12 days measured every 3 days during compound dosing; format: organism-based; details: in vivo, po
Summary of the method: (§5)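 H22 sc tumor-bearing mice were dosed intragastrically once daily for 12 days (0.2 mL, n = 10). Mice were weighed every three days and doses adjusted accordingly. Body weight gain = (final – initial body weight)/initial body weight.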

[10] = system: Mus musculus; experiment: Immunosuppressive effect in Kunming mouse implanted with mouse H22 cells assessed as liver index at 50 mg/kg, ig once daily for 12 days measured at 24 hrs post last dose (reference value: 4.17 +/- 0.68%); format: ADME, organism-based; details: in vivo, po
[11] = system: Mus musculus; experiment: Immunostimulatory activity in Kunming mouse implanted with mouse H22 cells assessed as increase in serum IL-2 level at 200 mg/kg, ig once daily for 12 days measured at 24 hrs post last dose by ELISA; format: functional, organism-based; summary of the method: as §2
[12] = system: H22; experiment: Antitumor activity against mouse H22 cells implanted in Kunming mouse assessed as decrease in hepatoma cell density at 200 mg/kg, ig once daily for 12 days measured at 24 hrs post last dose by hematoxylin and eosin staining based microscopic method; format: functional, organism-based; summary of the method: as §1
[13] = system: Mus musculus; experiment: Hepatotoxicity in Kunming mouse implanted with mouse H22 cells assessed as increase in serum AST level at 50 to 200 mg/kg, ig once daily for 12 days measured at 24 hrs post last dose; format: toxicity, organism-based; details: in vivo, po; summary of the method: as §3
[14] = system: Mus musculus; experiment: Immunostimulatory activity in Kunming mouse implanted with mouse H22 cells assessed as increase in serum TNFalpha level at 200 mg/kg, ig once daily for 12 days measured at 24 hrs post last dose by ELISA; format: functional, organism-based; summary of the method: as §2
[15] = system: Mus musculus; experiment: Renal toxicity in Kunming mouse implanted with mouse H22 cells assessed as increase in serum UA level at 50 to 200 mg/kg, ig once daily for 12 days measured at 24 hrs post last dose; format: organism-based; details: in vivo, po; summary of the method: as §3
[16] = system: Mus musculus; experiment: Renal toxicity in Kunming mouse implanted with mouse H22 cells assessed as increase in serum BUN level at 50 to 200 mg/kg, ig once daily for 12 days measured at 24 hrs post last dose; format: organism-based; details: in vivo, po; summary of the method: as §3
[17] = system: H22; experiment: Antitumor activity against mouse H22 cells implanted in Kunming mouse assessed as tumor growth inhibition at 200 mg/kg, ig once daily for 12 days measured at 24 hrs post last dose relative to control; format: functional; details: H22, po, read-out: TGI; summary of the method: as §4
[18] = system: Mus musculus; experiment: Immunosuppressive effect in Kunming mouse implanted with mouse H22 cells assessed as spleen index at 200 mg/kg, ig once daily for 12 days measured at 24 hrs post last dose (reference value: 0.54 +/- 0.09%); format: ADME, organism-based; details: in vivo, po
[19] = system: Mus musculus; experiment: Immunosuppressive effect in Kunming mouse implanted with mouse H22 cells assessed as spleen index at 50 mg/kg, ig once daily for 12 days measured at 24 hrs post last dose (reference value: 0.54 +/- 0.09%); format: ADME, organism-based; details: in vivo, po
[20] = system: Mus musculus; experiment: Immunostimulatory activity in Kunming mouse implanted with mouse H22 cells assessed as increase in serum IL-6 level at 200 mg/kg, ig once daily for 12 days measured at 24 hrs post last dose by ELISA; format: functional, organism-based; summary of the method: as §2
[21] = system: Mus musculus; experiment: Immunostimulatory activity in Kunming mouse implanted with mouse H22 cells assessed as increase in serum IL-6 level at 50 mg/kg, ig once daily for 12 days measured at 24 hrs post last dose by ELISA; format: functional, organism-based; summary of the method: as §2
[22] = system: Mus musculus; experiment: Toxicity in Kunming mouse implanted with mouse H22 cells assessed as increase in body weight at 50 mg/kg, ig once daily for 12 days measured every 3 days during compound dosing; format: organism-based; details: in vivo, po; summary of the method: as §5
[23] = system: Mus musculus; experiment: Immunosuppressive effect in Kunming mouse implanted with mouse H22 cells assessed as thymus index at 200 mg/kg, ig once daily for 12 days measured at 24 hrs post last dose (reference value: 0.13 +/- 0.06%); format: ADME, organism-based; details: in vivo, po
[24] = system: Mus musculus; experiment: Decrease in serum VEGF level in Kunming mouse implanted with mouse H22 cells at 50 to 200 mg/kg, ig once daily for 12 days measured at 24 hrs post last dose by ELISA; format: functional, organism-based; summary of the method: as §2
[25] = system: H22; experiment: Antitumor activity against mouse H22 cells implanted in Kunming mouse assessed as tumor growth inhibition administered ig once daily for 12 days measured at 24 hrs post last dose; format: functional; summary of the method: as §4
[26] = system: Mus musculus; experiment: Decrease in tumor hemorrhage in Kunming mouse implanted with mouse H22 cells at 50 to 200 mg/kg, ig once daily for 12 days measured at 24 hrs post last dose by hematoxylin and eosin staining based microscopic method; format: functional, organism-based; summary of the method: as §1
[27] = system: Mus musculus; experiment: Immunosuppressive effect in Kunming mouse implanted with mouse H22 cells assessed as thymus index at 50 mg/kg, ig once daily for 12 days measured at 24 hrs post last dose (reference value: 0.13 +/- 0.06%); format: ADME, organism-based; details: in vivo, po
[28] = system: Mus musculus; experiment: Renal toxicity in Kunming mouse implanted with mouse H22 cells assessed as increase in serum CRE level at 50 to 200 mg/kg, ig once daily for 12 days measured at 24 hrs post last dose; format: organism-based; details: in vivo, po; summary of the method: as §3
[29] = system: H22; experiment: Antitumor activity against mouse H22 cells implanted in Kunming mouse assessed as decrease in nuclear to cytoplasmic ratio at 50 to 200 mg/kg, ig once daily for 12 days measured at 24 hrs post last dose by hematoxylin and eosin staining based microscopic method; format: functional, organism-based; summary of the method: as §1

Activity_index [3]: 3.79%
Activity_index [10]: 3.72%
Activity_index [18]: 0.48%
Activity_index [19]: 0.48%
Activity_index [23]: 0.16%
Activity_index [27]: 0.15%
Compound: COc1c(O)cc2cc(C(=O)O)n(C)c2c1C1=c2cc(C(=O)O)[nH]c2=C(Cc2cc(C(=O)O)[nH]c2C(=O)O)C(=O)C1=O
Activity [1]: Active
Activity [2]: Active
Activity [4]: Active
Activity [5]: Non-Toxic
Activity [6]: Active
inhibition in vivo at 50 mg/kg [7]: 32.3%
Activity [8]: Active
Activity [9]: 7.56 g
Activity [11]: Active
Activity [12]: Active
Activity [13]: Non-Toxic
Activity [14]: Active
Activity [15]: Non-Toxic
Activity [16]: Non-Toxic
inhibition in vivo at 200 mg/kg [17]: 35%
Activity [20]: Active
Activity [21]: Active
Activity [22]: 8.2 g
Activity [24]: Active
TGI [25]: Dose-dependent effect
Activity [26]: Active
Activity [28]: Non-Toxic
Activity [29]: Active

Reference: ChEMBL document CHEMBL4257498, “Antitumor effects of melanin from Lachnum YM226 and its derivative in H22 tumor-bearing mice” (Medchemcomm, 2018)
